Experimental data collected from several papers.
Each line is one published result; the experiments were not run side by side. Values after ≈ are worked out from the molar mass of the structure shown.
Effect on: microbial growth

`CCCCCCCCCCCN1CCN(CC(O)(Cn2cncn2)c2ccc(F)cc2F)CC1` (centres unmarked) has an MIC of 0.24 µg/mL (≈ 0.502 µM) (Lodderomyces parapsilosis; broth dilution; ATCC22019; 48 h).
The MIC90 of `OC(Cn1cncn1)(Cn1cncn1)c1ccc(F)cc1F` is reported as 0.5 µg/mL (≈ 1.63 µM) (Lodderomyces parapsilosis; broth dilution; 24 h).
With `CCCCCCCCCCCCCCN1CCNCC1` the MIC was 0.975 µg/mL (≈ 3.45 µM) (Lodderomyces parapsilosis; broth dilution; ATCC22019; 48 h).
For `O=C(Nc1ccccc1-c1ccc(F)c(F)c1)c1nccnc1C(F)(F)F`, the EC50 was 0.04 µg/mL (≈ 0.105 µM) (Alternaria porri).
`O=[N+]([O-])c1ccc(-c2nc3ccccc3[nH]2)cc1` gave an MIC of 512 µg/mL (≈ 2140 µM) (Aspergillus niger; ATCC16404).
With `C[C@@H]1[C@H](O)[C@@H](C)/C=C/C=C/C=C/C=C/C=C/C=C/C=C/[C@H](O[C@@H]2O[C@H](C)[C@@H](O)[C@H](N)[C@@H]2O)C[C@@H]2O[C@](O)(C[C@@H](O)C[C@@H](O)[C@H](O)CC[C@@H](O)C[C@@H](O)CC(=O)O[C@H]1C)C[C@H](O)[C@H]2C(=O)O` the MIC90 was 0.125 µg/mL (≈ 0.135 µM) (Lodderomyces parapsilosis).
For `OC(CN1CCOCC1)(Cn1cncn1)c1ccc(F)cc1F` (centres unmarked), the MIC was 31.3 µg/mL (≈ 96.5 µM) (Lodderomyces parapsilosis; broth dilution; ATCC22019; 48 h).
For `C[C@@H](c1ncncc1F)[C@](O)(Cn1cncn1)c1ccc(F)cc1F`, the MIC90 was 0.016 µg/mL (≈ 0.0458 µM) (Lodderomyces parapsilosis).
For `CSc1ccc(-c2nc3ccccc3[nH]2)cc1`, the MIC was 64 µg/mL (≈ 266 µM) (Aspergillus niger; ATCC16404).
With `CC(=O)N1CCN(c2ccc(OCC3COC(Cn4ccnc4)(c4ccc(Cl)cc4Cl)O3)cc2)CC1` (centres unmarked) the MIC90 was 0.125 µg/mL (≈ 0.235 µM) (Lodderomyces parapsilosis).
`CN(C)c1ccc(-c2nc3ccccc3[nH]2)cc1` gave an MIC of 512 µg/mL (≈ 2160 µM) (Aspergillus niger; ATCC16404).
